Series [1] concerns Mus musculus. Nature of the series: Neurotoxicity in albino mouse at 300 mg/kg, ip after 0.5 hrs by rotorod test. It counts as toxicity, organism-based. The arrangement: dose 300 mg/kg, route intraperitoneal. The settings on record: in vivo. The gist of the method:
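Swiss mice (25–30 g), four per dose, got 30, 100 or 300 mg/kg i.p. and were checked on the rotorod at 0.5 and 4 h. Motor impairment meant failure to keep equilibrium on the rod for 1 min. The value is the minimum dose at which half or more of the mice were impaired.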
(In the rotarod test animals must keep their balance on a rotating rod.)

For series [2], the system named is Rattus norvegicus. Nature of the series: Anticonvulsant activity in po dosed albino rat assessed as protection against pentylenetetrazole-induced seizure after 2 hrs. The class given is functional.
Series [3] concerns Mus musculus. Nature of the series: Anticonvulsant activity in albino mouse assessed as protection against maximal electroshock-induced seizures at 300 mg/kg, ip measured after 4 hrs. The class given is functional, organism-based. The arrangement: dose 300 mg/kg. In general terms: Protection in the maximal electroshock model is a classic sign of anticonvulsant action.
In series [4] the test system is Rattus norvegicus. The series is described as follows: Anticonvulsant activity in po dosed albino rat assessed as protection against maximal electroshock-induced seizures after 2 hrs. It counts as functional.
Series [5] in a line: Neurotoxicity in po dosed albino mouse after 1 hr. The class given is toxicity, organism-based. Conditions: in vivo.
Series [6] in a line: Protective index, ratio of TD50 for neurotoxicity to ED50 for protection against pentylenetetrazole-induced seizure in albino rat after 2 hrs. The class given is toxicity, organism-based. The settings on record: in vivo, read-out: Ratio TD50/ED50. In a few lines:
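Groups of eight rats were dosed orally at the previously estimated time of peak effect, at several doses, until at least three points fell within 10–90% protection or minimal neurotoxicity. ED50 and TD50 with 95% confidence limits came from regression of the plotted data. Protective index was calculated as TD50/ED50.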

The test system of series [7] is Mus musculus. The series is described as follows: Anticonvulsant activity in albino mouse assessed as protection against maximal electroshock-induced seizures at 300 mg/kg, ip measured after 0.5 hrs. The arrangement: dose 300 mg/kg. The class given is functional, organism-based.
Series [8] has as its system Mus musculus. The series is described as follows: Neurotoxicity in albino mouse at 300 mg/kg, ip after 4 hrs by rotorod test. The class given is toxicity, organism-based. The arrangement: dose 300 mg/kg, route intraperitoneal. The settings on record: in vivo. In a few lines:
(§1)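 Swiss mice, four per dose, received 30, 100 or 300 mg/kg i.p. and were placed on a rotorod at 0.5 and 4 h. Neurotoxicity meant failure to keep balance for 1 min. The value reported is the minimum dose affecting half or more of the mice.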

Series [9] in a line: Neurotoxicity in po dosed albino rat after 2 hrs. It counts as toxicity, organism-based. Conditions: in vivo. In a few lines:
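Rats on oral fixed-dose testing (30 or 50 mg/kg) were scored for motor impairment in parallel with seizure testing, at five time points from one quarter hour to 4 h. The rotorod end point was failure to keep equilibrium for 1 min.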

The subject of series [10] is Mus musculus. The series is described as follows: Anticonvulsant activity in ip dosed albino mouse assessed as protection against 6 Hz electroshock-induced seizures after 1 hr. It counts as functional.
Series [11] deals with Mus musculus. The series is described as follows: Neurotoxicity in ip dosed albino mouse after 0.5 hrs by rotorod test. The class given is toxicity, organism-based. The settings on record: in vivo. In a few lines:
as §1

The test system of series [12] is Mus musculus. The series is described as follows: Anticonvulsant activity in ip dosed albino mouse assessed as protection against maximal electroshock-induced seizures after 0.5 hrs. Conditions: read-out: MED. It counts as functional.
The test system of series [13] is Mus musculus. Nature of the series: Anticonvulsant activity in ip dosed albino mouse assessed as protection against maximal electroshock-induced seizures after 4 hrs. The class given is functional. The settings on record: read-out: MED.
The test system of series [14] is Rattus norvegicus. The series is described as follows: Anticonvulsant activity in po dosed albino rat assessed as protection against maximal electroshock-induced seizures after 1 hr. It counts as functional.
For series [15], the system named is Rattus norvegicus. The series is described as follows: Anticonvulsant activity in po dosed albino rat assessed as protection against pentylenetetrazole-induced seizure after 1 hr. It counts as functional.
The test system of series [16] is Mus musculus. The series is described as follows: Neurotoxicity in ip dosed albino mouse after 4 hrs by rotorod test. The settings on record: in vivo. It counts as toxicity, organism-based. In a few lines:
as §1

The nature of series [17]: Neurotoxicity in po dosed albino rat after 1 hr. It counts as toxicity, organism-based. The settings on record: in vivo.
The subject of series [18] is Rattus norvegicus. Nature of the series: Hepatotoxicity in albino rat assessed as change in SGOT level at 25 mg/kg, po for 14 days (reference value: 74.2+/-5.95 units/ml). The class given is toxicity, organism-based. The arrangement: dose 25 mg/kg, route oral. The settings on record: in vivo, 336 h.
Series [19] concerns Rattus norvegicus. The series is described as follows: Hepatotoxicity in albino rat assessed as change in SGPT level at 25 mg/kg, po for 14 days (reference value: 46.1+/-5.25 units/ml). The settings on record: in vivo, 336 h. It counts as toxicity, organism-based. The arrangement: dose 25 mg/kg, route oral.
Series [20] in a line: in vivo. Conditions: albino, rat.

Active and inactive are the calls of the source. The rule behind the calls is not given here.

The source of these data is ChEMBL document CHEMBL3108729, “Design, synthesis and anticonvulsant evaluation of N-(benzo[d]thiazol-2-ylcarbamoyl)-2-methyl-4-oxoquinazoline-3(4H)-carbothioamide derivatives: a hybrid pharmacophore approach” (Eur J Med Chem, 2013).

For orientation: ED50 means the dose that gives a 50% effect, or the effect in half of the subjects. In general, TD50 refers to the dose at which the toxic effect under study appears in half of the subjects. High values mean lower toxicity, low ones greater toxicity.

With `CCC1(C)CC(=O)NC1=O` (stereo not drawn) [ETHOSUXIMIDE], the Activity result in series [1] and in series [8] was “Non-toxic” throughout. Besides, the ED50 in series [2] was 1180 µmol/kg; in series [4], more than 3540 µmol/kg; in [10] it was 1180 µmol/kg. Besides, the outcome in [3] and in series [7] was inactive. Also, in series [5], the TD50 at 1 h was 2410 µmol/kg. For the same compound, in [6], the selectivity ratio at 2 h was more than 3. The compound further had a TD50 at 2 h in [9] of more than 3540 µmol/kg.
As to `Cc1nc2ccccc2c(=O)n1C(=S)NC(=O)Nc1nc2c(Cl)cccc2s1`, the outcome in [3] and in [7] was inactive. Also, the Activity entry in series [8] is on record as “Non-toxic”. In [11], this compound came in with an MTC of 300 mg/kg.
Consider `Cc1nc2cc(F)ccc2c(=O)n1C(=S)NC(=O)Nc1nc2ccc(Cl)cc2s1`, for which the result in series [3] was inactive. Also, the Activity entry in [8] was “Non-toxic”. The minimal effective dose in series [12] turned out to be 300 mg/kg. For the same compound, the MTC in [11] is 100 mg/kg.
As to `Cc1nc2ccccc2c(=O)n1C(=S)NC(=O)Nc1nc2ccc(F)cc2s1`, the minimal effective dose in series [13] was 100 mg/kg; in series [12], 30 mg/kg. In addition, the Activity result in [8] was “Non-toxic”. The compound also showed an MTC in [11] of 300 mg/kg.
For `Cc1nc2ccccc2c(=O)n1C(=S)NC(=O)Nc1nc2ccc(Br)cc2s1` the same measures were 300 mg/kg, 100 mg/kg, “Non-toxic” and 300 mg/kg.
In the case of `Cc1nc2cc(F)ccc2c(=O)n1C(=S)NC(=O)Nc1nc2ccc(O)cc2s1`, the outcome in series [3] and in series [7] was inactive.
As to `Cc1nc2cc(F)ccc2c(=O)n1C(=S)NC(=O)Nc1nc2ccc(F)cc2s1`, the result in series [3] and in [7] was inactive.
Consider `Cc1nc2cc(Cl)ccc2c(=O)n1C(=S)NC(=O)Nc1nc2c(Br)cccc2s1`, for which the result in series [3] and in series [7] was inactive.
Consider `Cc1nc2cc(F)ccc2c(=O)n1C(=S)NC(=O)Nc1nc2ccc(Br)cc2s1`, for which the outcome in [3] was inactive. Besides, in series [8], the Activity result is listed as “Non-toxic”. The minimal effective dose in [12] is 300 mg/kg. This compound showed an MTC in [11] of 300 mg/kg.
For `Cc1nc2cc(Cl)ccc2c(=O)n1C(=S)NC(=O)Nc1nc2ccc(OC(F)(F)F)cc2s1`, the minimal effective dose in series [13] and in series [12] was 100 mg/kg each time. Moreover, the Activity result in series [8] is recorded as “Non-toxic”. Besides, the MTC in [11] stood at 300 mg/kg.
For the compound `COc1ccc2nc(NC(=O)NC(=S)n3c(C)nc4cc(F)ccc4c3=O)sc2c1`, the result in [3] and in series [7] was inactive.
On to `Cc1nc2cc(Cl)ccc2c(=O)n1C(=S)NC(=O)Nc1nc2ccc(Cl)cc2s1`, for which the minimal effective dose in series [13] and in [12] was 100 mg/kg each time. In series [11], this compound gave an MTC of 300 mg/kg.
For `NC(=O)N1c2ccccc2C=Cc2ccccc21` [CARBAMAZEPINE], the ED50 was 15.1 µmol/kg in series [14] and more than 1060 µmol/kg in series [15]. The minimal effective dose in [13] came to 100 mg/kg; in [12], 30 mg/kg. Besides, the MTC came out at 300 mg/kg in series [16] and 100 mg/kg in series [11]. The compound also registered a TD50 at 1 h in series [17] of 1530 µmol/kg.
On to `O=C1NC(=O)C(c2ccccc2)(c2ccccc2)N1` [PHENYTOIN], for which the minimal effective dose in series [13] and in series [12] was 30 mg/kg each time. The figures for the ED50 in series [2] and in series [4] were more than 3540 µmol/kg and 92 µmol/kg, respectively. The Activity in series [18] is 84.1 U/ml; in series [19], 52.6 U/ml. Also, the MTC in series [16] and in [11] was 100 mg/kg throughout. This compound returned a TD50 at 2 h in [9] of more than 1980 µmol/kg. In [20], the selectivity ratio at 2 h is more than 22.
As for `COc1ccc2nc(NC(=O)NC(=S)n3c(C)nc4ccccc4c3=O)sc2c1`, the outcome in series [3] and in [7] was inactive.
As to `Cc1ccc2nc(NC(=O)NC(=S)n3c(C)nc4ccccc4c3=O)sc2c1`, in series [3], the outcome was inactive. The Activity result in [8] is given as “Non-toxic”. Besides, the minimal effective dose in series [12] was determined as 300 mg/kg. In series [11], this compound registered an MTC of 300 mg/kg.
